Experiment [1] concerns the target T1, CLC-0 E166F mutant (Torpedo marmorata, UniProt P21564, C212S/E166F).
T1 sequence (P21564 1-805 E166F/C212S): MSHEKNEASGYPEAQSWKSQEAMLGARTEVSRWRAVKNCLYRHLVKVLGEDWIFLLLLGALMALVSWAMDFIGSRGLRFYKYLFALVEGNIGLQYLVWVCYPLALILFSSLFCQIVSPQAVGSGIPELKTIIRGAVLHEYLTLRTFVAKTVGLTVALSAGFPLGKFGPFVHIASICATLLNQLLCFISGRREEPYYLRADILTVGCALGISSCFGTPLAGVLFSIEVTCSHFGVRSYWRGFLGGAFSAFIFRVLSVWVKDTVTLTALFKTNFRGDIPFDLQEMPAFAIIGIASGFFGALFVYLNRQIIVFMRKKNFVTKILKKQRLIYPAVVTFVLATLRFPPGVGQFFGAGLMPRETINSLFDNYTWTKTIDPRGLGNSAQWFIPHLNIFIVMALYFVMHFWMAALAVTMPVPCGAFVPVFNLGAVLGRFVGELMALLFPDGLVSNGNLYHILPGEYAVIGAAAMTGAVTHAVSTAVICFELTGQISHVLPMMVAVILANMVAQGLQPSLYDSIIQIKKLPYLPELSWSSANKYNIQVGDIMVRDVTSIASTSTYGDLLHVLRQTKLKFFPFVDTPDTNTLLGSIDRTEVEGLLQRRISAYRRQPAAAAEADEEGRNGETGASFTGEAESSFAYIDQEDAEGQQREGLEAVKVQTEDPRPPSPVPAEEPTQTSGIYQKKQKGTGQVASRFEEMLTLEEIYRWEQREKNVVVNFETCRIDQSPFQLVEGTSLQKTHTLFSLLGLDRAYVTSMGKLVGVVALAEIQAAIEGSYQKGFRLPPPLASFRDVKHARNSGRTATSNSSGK
It is filed as cell-based. The conditions noted are these: read-out: Apparent affinity (K1/2). An outline of the steps: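 CLC-0 mutants (C212S background) were lipofectamine-transfected into HEK293 cells and recorded 1–3 d later from inside-out patches. Pipette and bath contained 130 mM NaCl, 5 MgCl2, 10 HEPES and 1 EGTA (pH 7.4). Test compound was perfused onto the cytoplasmic side. A +80 mV prepulse preceded steps to steady state. The last-10-ms current was normalized to bracketing blocker-free controls and fitted to a Langmuir function for K1/2.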

The target in experiment [2] is T2, CLC-0 E166Y mutant (Torpedo marmorata, UniProt P21564, C212S/E166Y).
T2 sequence (P21564 1-805 E166Y/C212S): T1 sequence (P21564 1-805 E166F/C212S) with F166Y
It is filed as cell-based. The following applies: read-out: Apparent affinity (K1/2). Summed up: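 CLC-0 mutants in the C212S background were transfected into HEK293 cells with lipofectamine and recorded 1–3 d later as excised inside-out patches. Both sides held 130 mM NaCl, 5 mM MgCl2, 10 mM HEPES and 1 mM EGTA, pH 7.4. CPA was perfused continuously onto the cytoplasmic face. Steady-state current over the last 10 ms was normalized to bracketing blocker-free controls and fitted to a Langmuir function for K1/2. Values are mean ± SEM of ~4–6 patches.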

Molecules are shown by their SMILES. Residue numbers refer to the chain shown, from its start. Like-named read-outs stand apart in the source and are kept apart here.

Consider `O=C(O)COc1ccc(Cl)cc1` [CPA, p-chlorophenoxy acetate], for which the IC50 in experiment [1] (−40 mV) amounted to 5120 ± 1720 µM; in experiment [1] (−60 mV) it was 2060 ± 300 µM; in experiment [1] (−80 mV), 730 ± 90 µM; in experiment [1] (−100 mV), 350 ± 30 µM; in experiment [1] (−120 mV), 170 ± 20 µM; in experiment [1] (−140 mV), 93 ± 12 µM. For the same compound, the IC50 in experiment [1] (−160 mV) stood at 47 ± 7 µM; in experiment [2] (−40 mV), 6180 ± 670 µM; in experiment [2] (−60 mV) it was 2790 ± 150 µM; in experiment [2] (−80 mV), 1370 ± 50 µM; in experiment [2] (−100 mV) it was 700 ± 10 µM; in experiment [2] (−120 mV) it was 380 ± 10 µM. Further, the IC50 in experiment [2] (−140 mV) was 220 ± 10 µM; in experiment [2] (−160 mV), 130 ± 10 µM.

`CCCCCCCC(=O)O` [octanoate]: the IC50 in experiment [1] (−40 mV) came out at 3090 ± 560 µM; in experiment [1] (−60 mV) it was 1630 ± 160 µM; in experiment [1] (−80 mV) it was 803 ± 50 µM; in experiment [1] (−100 mV), 455 ± 15 µM; in experiment [1] (−120 mV), 254 ± 7 µM; in experiment [1] (−140 mV) it was 150 ± 4 µM. The IC50 in experiment [1] (−160 mV) was 91 ± 1 µM; in experiment [2] (−80 mV), 16700 ± 650 µM; in experiment [2] (−100 mV) it was 11200 ± 540 µM; in experiment [2] (−120 mV), 7430 ± 410 µM; in experiment [2] (−140 mV), 4990 ± 310 µM; in experiment [2] (−160 mV) it was 3360 ± 180 µM.
